Several values for one entry are separate records, joined by “and”; a condition that tells them apart may be missing. Equal entries are not always repeated.
Key:
231-BR cells [1] = assay: MTT-based viability assay; assay type: cell-based; conditions: Homo sapiens, 48 h, read-out: IC50 viability of 231-BR cells
Outline: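 231-BR cells in 10% FBS had continuous exposure to test compound over 1–100 nM for 48 h, then an MTT viability read-out. Viability is expressed as percent of vehicle control. There were three separate experiments with n = 4 per point; log10-transformed data went to mixed-model ANOVA with Dunnett post-hoc comparison.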

231-BR cells [2] = assay: Survival study in 231-BR brain metastasis model; assay type: in vivo, nu/nu NRC mice; conditions: 50 mg/kg
[3] = phase I study in 40 patients ref 6; cited from earlier work
231-BR cells [4] = assay: Western blot of apoptotic markers and phosphorylated Histone H3; assay type: cell-based, human
Outline: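 231-BR cells were treated with test compound at 5 or 10 nM for the indicated times, then lysed and run on SDS-PAGE with immunoblotting. Antibodies: PLK-1, phospho-histone H3, cleaved and total caspase 9, 8 and 3. Tubulin served as the loading control.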

TP53 mutant cells = conditions: cited from earlier work
[5] = Preliminary dose finding experiments; assay type: in vivo; conditions: 75 mg/kg, intraperitoneally every other day, mice
[6] = Whole body autoradiography tissue uptake; assay type: in vivo, rats; conditions: rat, single 12.5 mg/kg dose
Outline: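 Rats received a single dose of [14C]-labelled test compound and were sacrificed at timed points up to 24 h. Radioactivity in whole-body sections (brain, striatum, blood) was quantified by phosphoimager against 14C autoradiography standards. Results are μg equivalents/g tissue; limit of quantitation 0.051 μg equivalents/g.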

231-BR cells [7] = assay: 231-BR experimental brain metastasis prevention model; assay type: in vivo, nu/nu NRC mice; conditions: for Micrometastases Mean: vehicle 239
Outline: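 Female nu/nu NRC mice, 5–7 weeks old, received 175,000 231-BR cells into the left cardiac ventricle. On day 3 they were randomised to test compound or vehicle (2% Cremophor EL, 2% N,N-dimethylacetamide in acidified pH 5 water). Brains were bisected sagittally; ten serial 10-micron sections every 300 microns through the right hemisphere were scored at 50×. Micro and large (>300 micron) lesions are given as mean per section, from two experiments combined, by mixed-model ANOVA with Dunnett adjustment.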

231-BR cells [8] = assay: Clonogenic survival assay with irradiation; assay type: cell-based, human; conditions: 40 nM, 2 h prior to irradiation, surviving fraction of 0.1

C[C@@H](Oc1cc(-n2cnc3ccc(CN4CCN(C)CC4)cc32)sc1C(N)=O)c1ccccc1C(F)(F)F [GSK461364A]
IC50 (231-BR cells [1]): ~5 nM | prolonged survival (231-BR cells [2]; treatment started 3 days post-injection): 17% | survival compared to the vehicle control group (231-BR cells [2]; treatment started day 3, 7 or 14 post-injection): extended survival to the same extent | limiting toxicities [3]: neutropenia, thrombocytopenia and bone marrow suppression | phospho-Histone H3 (pHH3) in circulating tumor cells [3]: Increased | pHH3 levels (Western blot) (231-BR cells [4]; 231-BR cells treated with 5 and 10 nM): increase in pHH3 levels | cleaved caspase 9 and cleaved caspase 3 (Western blot) (231-BR cells [4]; 231-BR cells treated with 5 or 10 nM): Cleaved caspase 9 and cleaved caspase 3 were observed | sensitivity in TP53 mutant cells (TP53 mutant cells): increased sensitivity | toxicity in dose finding [5]: toxic causing acute weight loss | Tissue uptake, Brain ([6]; 0.5 h): 3.192 μg equivalents/g tissue | Tissue uptake, Brain (striatum) ([6]; 0.5 h): 4.283 μg equivalents/g tissue | Tissue uptake, Choroid plexus ([6]; 0.5 h): 32.560 μg equivalents/g tissue | Tissue uptake, Meninges ([6]; 0.5 h): 10.305 μg equivalents/g tissue | Tissue uptake, Blood (cardiac) ([6]; 0.5 h, listed as [^14C]GSK461364A, 12.5 mg/kg): 2.4 μg equivalents/g tissue and 2.396^a μg equivalents/g tissue | Drug uptake in the brain or striatum ([6]; 30 min post-injection): 3.2–4.3 μg equivalents/g of tissue | Tissue uptake, Blood (cardiac) ([6]; 2 h): 0.730 μg equivalents/g tissue | Tissue uptake, Brain ([6]; 2 h): 0.363 μg equivalents/g tissue | Tissue uptake, Brain (striatum) ([6]; 2 h): 0.522 μg equivalents/g tissue | Tissue uptake, Choroid plexus ([6]; 2 h): 9.734 μg equivalents/g tissue | Tissue uptake, Meninges ([6]; 2 h): 1.236 μg equivalents/g tissue | Tissue uptake, Blood (cardiac) ([6]; 6 h): 0.183 μg equivalents/g tissue | Tissue uptake, Brain ([6]; 6 h): 0.088 μg equivalents/g tissue | Tissue uptake, Brain (striatum) ([6]; 6 h): 0.225 μg equivalents/g tissue | Tissue uptake, Choroid plexus ([6]; 6 h): 2.790 μg equivalents/g tissue | Tissue uptake, Meninges ([6]; 6 h): 1.239 μg equivalents/g tissue | Tissue uptake, Brain ([6]; 24 h): 0.126 μg equivalents/g tissue | Tissue uptake, Brain (striatum) ([6]; 24 h): 0.288 μg equivalents/g tissue | Tissue uptake, Choroid plexus ([6]; 24 h): 2.342 μg equivalents/g tissue | Tissue uptake, Meninges ([6]; 24 h): 4.881 μg equivalents/g tissue | Tissue uptake, Blood (cardiac) ([6]; 24 h, BLQ = <0.051 μg equivalents/g, 12.5 mg/kg): undetectable | Tissue uptake, Blood (cardiac) ([6]; 24 h, BLQ = <0.051 μg equivalents/g, listed as [^14C]GSK461364A, 12.5 mg/kg): BLQ^b | Drug remaining in the brain ([6]; 24 h post-injection): 0.13–0.29 μg equivalents/ g | Micrometastases Mean (231-BR cells [7]; 25 mg/kg IP every other day for 27 days from day 3): 177 lesions/ section | reduction in micrometastases vs vehicle (231-BR cells [7]; 25 mg/kg, statistically insignificant): 26% | Micrometastases Mean (231-BR cells [7]; 50 mg/kg IP every other day for 27 days from day 3): 159 lesions/ section | decline in large brain metastases vs vehicle (231-BR cells [7]; 50 mg/kg, treatment started 3 days post-injection): 62% | dose enhancement factor (231-BR cells [8]): 1.5

Reference: publication PMC7416514 (Clinical & experimental metastasis, 2011)
